# Assay results reported in ChEMBL document CHEMBL1123180, “Improved glucose tolerance in rats treated with oxazolidinediones” (1986).
# Active and inactive are the calls of the source. The rule behind the calls is not given here.
# System: Rattus norvegicus
# Test: Ability to lower blood sugar level at the dose of 10 mg/kg in fasted rats, by using glucose tolerance test(GTT); NA=Inactive
# Assay type: functional, organism-based
# Parameters: dose 10 mg/kg
# Method in brief: (§1)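 Male albino rats, groups of five or six, fasted 18–24 h. Glucose 1 g/kg given ip; test drug (0.1 to 100 mg/kg) or water (controls) given orally. Tail-vein blood sampled over 0–3 h; glucose (mg/100 mL) measured by Autoanalyser ferricyanide method. Value is percent lowering of blood glucose vs controls at 0.5 h; a lowering of ≥9% is needed for P = 0.05.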
row,SMILES,Blood sugar lowering
1,COc1ccc(S(=O)(=O)N(C)C)cc1C1OC(=O)NC1=O (stereo not given),inactive
2,COc1cc(C2OC(=O)NC2=O)c(C)cc1F (stereo not given),inactive
3,O=C1NC(=O)C(c2c(Cl)cccc2OCC2CC2)O1 (stereo not given),inactive
4,COc1cccc(C2OC(=O)NC2=O)c1 (stereo not given),inactive
5,COc1ccc(C(C)C)cc1C1OC(=O)NC1=O (stereo not given),inactive
6,COc1ccc(OC)c(C2OC(=O)NC2=O)c1 (stereo not given),inactive
7,COc1cc(C)c(Cl)cc1C1OC(=O)NC1=O (stereo not given),inactive
8,COc1cc(C2OC(=O)NC2=O)c(Cl)cc1C (stereo not given),inactive
9,O=C1NC(=O)C(c2ccc(F)cc2C(F)(F)F)O1 (stereo not given),inactive
10,O=C1NC(=O)C(c2c(Cl)cccc2-n2cccc2)O1 (stereo not given),inactive

# System: Rattus norvegicus
# Test: Compound was tested for the ability to lower blood sugar level at the dose of 1 mg/kg in fasted rats, by using glucose tolerance test(GTT)
# Assay type: functional
# Method in brief: as §1
row,SMILES,Blood sugar lowering [%]
1,COc1ccc(Cl)cc1C1OC(=O)NC1=O (stereo not given),12
2,COc1cccc(F)c1C1OC(=O)NC1=O (stereo not given),11

# System: Rattus norvegicus
# Test: Ability to lower blood sugar level at the dose of 25 mg/kg in fasted rats, by using glucose tolerance test(GTT)
row,SMILES,Blood sugar lowering [%]
1,COc1cccc([N+](=O)[O-])c1C1OC(=O)NC1=O (stereo not given),10

# System: Rattus norvegicus
# Test: Ability to lower blood sugar level at the dose of 10 mg/kg in fasted rats, by using glucose tolerance test(GTT)
# Assay type: functional
# Method in brief: as §1
row,SMILES,Blood sugar lowering [%]
1,O=C1NC(=O)C(c2c(F)cccc2Cl)O1 (stereo not given),12
2,COc1ccc(C)cc1C1OC(=O)NC1=O (stereo not given),21
3,COc1cccc(OC)c1C1OC(=O)NC1=O (stereo not given),12
4,COc1cccc(C)c1C1OC(=O)NC1=O (stereo not given),10
5,O=C1NC(=O)C(c2ccccc2C(F)(F)F)O1 (stereo not given),11
6,COc1ccc(Cl)c(C)c1C1OC(=O)NC1=O (stereo not given),12
7,COc1c(Cl)cc(F)cc1C1OC(=O)NC1=O (stereo not given),15
8,COc1c(F)cc(C)cc1C1OC(=O)NC1=O (stereo not given),17
9,Cc1ccccc1C1OC(=O)NC1=O (stereo not given),14
10,Cc1cccc(C)c1C1OC(=O)NC1=O (stereo not given),13
11,O=C1NC(=O)C(c2cccc(C(F)(F)F)c2)O1 (stereo not given),17
12,O=C1NC(=O)C(c2ccccc2Cl)O1 (stereo not given),11
13,O=C1NC(=O)C(c2cccc(F)c2)O1 (stereo not given),10
14,COc1c(C)cc(Cl)cc1C1OC(=O)NC1=O (stereo not given),17
15,O=C1NC(=O)C(c2ccccc2)O1 (stereo not given) [PEMOLINE DIONE],13

# System: Rattus norvegicus
# Test: Compound was tested for the ability to lower blood sugar level at the dose of 25 mg/kg in rats, by using glucose tolerance test(GTT)
# Assay type: functional
# Method in brief: as §1
row,SMILES,Blood sugar lowering [%]
1,O=C1NC(=O)C(c2ccccc2)O1 (stereo not given) [PEMOLINE DIONE],26

# System: Rattus norvegicus
# Test: Ability to lower blood sugar level at the dose of 25 mg/kg in fasted rats, by using glucose tolerance test(GTT); NA=Inactive
# Assay type: functional, organism-based
# Parameters: dose 25 mg/kg
# Method in brief: as §1
row,SMILES,Blood sugar lowering
1,COc1ccc(C(=O)O)cc1C1OC(=O)NC1=O (stereo not given),inactive
2,COc1ccc(N)cc1C1OC(=O)NC1=O (stereo not given),inactive
3,COc1ccc(C(N)=O)cc1C1OC(=O)NC1=O (stereo not given),inactive
4,O=C1NC(=O)C(c2c(Cl)cccc2OCc2ccccc2)O1 (stereo not given),inactive
5,O=C1NC(=O)C(c2c(Cl)cccc2[N+](=O)[O-])O1 (stereo not given),inactive
6,CS(=O)(=O)Nc1ccccc1C1OC(=O)NC1=O (stereo not given),inactive
7,COc1ccc(S(=O)(=O)NC(=O)NC2CCCCC2)cc1C1OC(=O)NC1=O (stereo not given),inactive
8,O=C1NC(=O)C(c2ccccc2NS(=O)(=O)c2ccccc2)O1 (stereo not given),inactive
9,COc1cccc(C(F)(F)F)c1C1OC(=O)NC1=O (stereo not given),inactive
10,COc1ccc(CCn2ccnc2)cc1C1OC(=O)NC1=O (stereo not given),inactive
11,COc1cccc(N)c1C1OC(=O)NC1=O (stereo not given),inactive
12,COc1ccc(-c2ccccc2)cc1C1OC(=O)NC1=O (stereo not given),inactive
13,O=C(Nc1ccccc1C1OC(=O)NC1=O)NC1CCCCC1 (stereo not given),inactive
14,O=C1NC(=O)C(c2ccccc2OCCn2ccnc2)O1 (stereo not given),inactive
15,O=C1NC(=O)C(c2c(F)cccc2C(F)(F)F)O1 (stereo not given),inactive
16,COc1cccc(NC(C)=O)c1C1OC(=O)NC1=O (stereo not given),inactive

# System: Rattus norvegicus
# Test: Compound was tested for the ability to lower blood sugar level at the dose of 25 mg/kg in fasted rats, by using glucose tolerance test(GTT); NA=Inactive
# Assay type: functional, organism-based
# Parameters: dose 25 mg/kg
# Method in brief: as §1
row,SMILES,Blood sugar lowering
1,O=C1NC(=O)C(c2ccccc2)S1 (stereo not given),inactive

# System: Rattus norvegicus
# Test: Compound was tested for the ability to lower blood sugar level at the dose of 25 mg/kg in fasted rats, by using glucose tolerance test(GTT)
# Assay type: functional
# Method in brief: as §1
row,SMILES,Blood sugar lowering [%]
1,COc1ccc([N+](=O)[O-])cc1C1OC(=O)NC1=O (stereo not given),17

# System: Rattus norvegicus
# Test: Ability to lower blood sugar level at the dose of 2.5 mg/kg in fasted rats, by using glucose tolerance test(GTT)
# Assay type: functional
# Method in brief: as §1
row,SMILES,Blood sugar lowering [%]
1,COc1ccc(C)cc1C1OC(=O)NC1=O (stereo not given),10

# System: Rattus norvegicus
# Test: Ability to lower blood sugar level at the dose of 100 mg/kg in fasted rats, by using glucose tolerance test(GTT)
# Assay type: functional
# Method in brief: as §1
row,SMILES,Blood sugar lowering [%]
1,O=C1NC(=O)C(c2ccccc2)O1 (stereo not given) [PEMOLINE DIONE],35

# System: Rattus norvegicus
# Test: Compound was tested for the ability to lower blood sugar level at the dose of 100 mg/kg in fasted rats, by using glucose tolerance test(GTT)
# Assay type: functional
# Method in brief: as §1
row,SMILES,Blood sugar lowering [%]
1,O=C1NC(=O)C(c2ccccc2)S1 (stereo not given),34
